Results gathered from unrelated publications.
Cell line: HT-29
Observed: cell growth or viability

Compound	test	conditions	inhibition [%]
COc1ccc2c(c1)/C(=N/NC(=O)c1cc3ccccc3[nH]1)C(=O)N2		30 µM	36.5
COc1cc2ncnc(NN=C3C(=O)Nc4ccc(C)cc43)c2cc1OC		30 µM	49.3
O=C1Nc2ccc(F)cc2/C1=N/NC(=O)c1cc2ccccc2[nH]1		30 µM	13.9
O=C1Nc2ccccc2C1=NNc1nnc(Cc2ccccc2)c2ccccc12		30 µM	87.6
COc1ccc(C(=O)/C=C/c2cccc(Cl)c2)cc1S(N)(=O)=O	SRB	10 µM	99
CN1C(=O)/C(=N\NC(=O)c2cc3ccccc3[nH]2)c2ccccc21		30 µM	78.5
COc1cc2ncnc(NN=C3C(=O)Nc4ccc(Br)cc43)c2cc1OC		10 µM	18.6
COc1ccc(C(=O)/C=C/c2cc3c(cc2Br)OCO3)cc1S(N)(=O)=O	SRB	10 µM	100
COc1cccc2c1C(=O)c1c(O)c3c(c(O)c1C2=O)C[C@@](O)(C(=O)CO)C[C@@H]3O[C@H]1C[C@H](N)[C@H](O)[C@H](C)O1	SRB	10 µg/mL, 48 h	97.1
COc1ccc(C(=O)/C=C/c2cccc3ccccc23)cc1S(N)(=O)=O	SRB	10 µM	140
CN1C(=O)/C(=N\NC(=O)c2cc3ccccc3[nH]2)c2cc(Cl)ccc21		30 µM	92.4
Cn1c(=O)c(NN=C2C(=O)Nc3ccc(Br)cc32)nc2ccccc21		30 µM	49.4
CCN(CC)CCNC(=O)c1c(C)[nH]c(/C=C2\C(=O)Nc3ccc(F)cc32)c1C		30 µM	59.5
COc1ccc(C(=O)/C=C/c2ccc3ccccc3c2)cc1S(N)(=O)=O	SRB	10 µM	126
COc1ccc2c(c1)C(=NNc1nnc(Cc3ccccc3)c3ccccc13)C(=O)N2		30 µM	9.3
COc1ccc2c(c1)/C(=N/NC(=O)c1cc3ccccc3[nH]1)C(=O)N2C		30 µM	90.8
COc1ccc(C(=O)/C=C/c2ccc3c(c2)OCCO3)cc1S(N)(=O)=O	SRB	10 µM	67
COc1ccc2c(c1)C(=NNc1nc3ccccc3n(C)c1=O)C(=O)N2		30 µM	48.5
COc1ccc(C(=O)/C=C/c2cccc(Cl)c2Cl)cc1S(N)(=O)=O	SRB	10 µM	106
O=C1Nc2ccccc2C1=NNc1nnc2n1N=C(c1ccccc1)CS2	SRB	10 µM	28
